Assay results reported in ChEMBL document CHEMBL2074314, “Involvement of human organic anion transporting polypeptide OATP-B (SLC21A9) in pH-dependent transport across intestinal apical membrane” (J Pharmacol Exp Ther, 2003).

What was measured:
[1] = target: T1, OATP-B (SLCO2B1, OATP2B1) (Homo sapiens, UniProt O94956); experiment: TP_TRANSPORTER: inhibition of E1S uptake (E1S: 0.00476 uM, citric acid: 10000 uM) in OATP-B-expressing HEK293 cells; type: functional, cell-based; set-up: scale not given: the % may be the effect or the level left; details: probe E1S (0.00476 uM), read-out: Activity
T1 sequence (O94956 whole entry): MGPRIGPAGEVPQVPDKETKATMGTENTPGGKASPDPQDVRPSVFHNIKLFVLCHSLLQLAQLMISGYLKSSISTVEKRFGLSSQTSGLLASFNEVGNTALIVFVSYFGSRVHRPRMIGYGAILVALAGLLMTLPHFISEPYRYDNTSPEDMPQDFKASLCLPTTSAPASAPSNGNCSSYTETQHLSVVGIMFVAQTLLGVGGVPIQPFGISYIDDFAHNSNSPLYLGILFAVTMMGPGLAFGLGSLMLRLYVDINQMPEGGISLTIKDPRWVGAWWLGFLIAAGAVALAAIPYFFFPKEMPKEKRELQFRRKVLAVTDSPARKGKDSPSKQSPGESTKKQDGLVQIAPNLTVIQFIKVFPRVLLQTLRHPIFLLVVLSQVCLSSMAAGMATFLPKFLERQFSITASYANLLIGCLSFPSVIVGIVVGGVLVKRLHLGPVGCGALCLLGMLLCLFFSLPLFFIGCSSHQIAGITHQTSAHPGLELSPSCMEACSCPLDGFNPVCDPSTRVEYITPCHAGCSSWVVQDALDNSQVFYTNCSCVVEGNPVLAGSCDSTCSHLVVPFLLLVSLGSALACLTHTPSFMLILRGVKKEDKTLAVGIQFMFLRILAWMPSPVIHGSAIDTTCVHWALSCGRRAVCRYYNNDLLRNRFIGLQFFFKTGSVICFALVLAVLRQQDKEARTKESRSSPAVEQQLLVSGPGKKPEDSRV
Outline: (§1)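 HEK293 cells transfected with pcDNA3/OATP-B or empty vector (mock) by calcium phosphate, harvested 40-48 h later and suspended. Preincubated 20 min at 37°C at pH 7.4, then [3H]estrone-3-sulfate (4.76 nM) uptake for 10 min at 37°C in MES-buffered medium, pH 5.5. Cells separated by silicone oil centrifugal filtration and counted by scintillation. Mock-corrected uptake given as % of no-inhibitor control; mean ± S.E.M., n=3 or 4.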

[2] = target: T1, OATP-B (SLCO2B1, OATP2B1); experiment: TP_TRANSPORTER: inhibition of E1S uptake (E1S: 0.00476 uM, phthalic acid: 10000 uM) in OATP-B-expressing HEK293 cells; type: functional, cell-based; set-up: scale not given: the % may be the effect or the level left; details: probe E1S (0.00476 uM), read-out: Activity; outline: as §1
[3] = target: T2, Solute carrier organic anion transporter family member 2B1 (Homo sapiens, UniProt O94956); experiment: TP_TRANSPORTER: uptake (pH 5.5) in OATP-B-expressing HEK293 cells; type: functional, cell-based; details: hek293, pH 5.5
T2 sequence (O94956 whole entry): T1 sequence (O94956 whole entry)

[4] = target: T1, OATP-B (SLCO2B1, OATP2B1); experiment: TP_TRANSPORTER: inhibition of E1S uptake (E1S: 0.00476 uM, benzoic acid: 10000 uM) in OATP-B-expressing HEK293 cells; type: functional, cell-based; set-up: scale not given: the % may be the effect or the level left; details: probe E1S (0.00476 uM), read-out: Activity; outline: as §1
[5] = target: T1, OATP-B (SLCO2B1, OATP2B1); experiment: TP_TRANSPORTER: inhibition of E1S uptake (E1S: 0.00476 uM, oxalic acid: 10000 uM) in OATP-B-expressing HEK293 cells; type: functional, cell-based; set-up: scale not given: the % may be the effect or the level left; details: probe E1S (0.00476 uM), read-out: Activity; outline: as §1
[6] = target: T1, OATP-B (SLCO2B1, OATP2B1); experiment: in vitro; details: HEK293 cells expressing OATP-B, probe E1S (0.00476 uM)
[7] = target: T1, OATP-B (SLCO2B1, OATP2B1); experiment: TP_TRANSPORTER: inhibition of E1S uptake (E1S: 0.00476 uM, lactic acid: 10000 uM) in OATP-B-expressing HEK293 cells; type: functional, cell-based; set-up: scale not given: the % may be the effect or the level left; details: probe E1S (0.00476 uM), read-out: Activity; outline: as §1
[8] = target: T2, Solute carrier organic anion transporter family member 2B1; experiment: TP_TRANSPORTER: uptake (pH 7.4) in OATP-B-expressing HEK293 cells; type: functional, cell-based; details: hek293, pH 7.4
[9] = target: T1, OATP-B (SLCO2B1, OATP2B1); experiment: in vitro; details: HEK293 cells expressing OATP-B, probe E1S (0.00476 uM); remark: listed apart in the source

## O=C(O)CC(O)(CC(=O)O)C(=O)O [CITRIC ACID]
[1]
  activity at 10000 uM: 97.7%

## O=C(O)c1ccccc1C(=O)O [PHTHALIC ACID]
[2]
  activity at 10000 uM: 42.7%

## CC[C@H](C)C(=O)O[C@H]1C[C@H](O)C=C2C=C[C@H](C)[C@H](CC[C@@H](O)C[C@@H](O)CC(=O)O)[C@H]21 [PRAVASTATIN]
[3]
  Activity: substrate [+]

## O=C(O)c1ccccc1 [BENZOIC ACID]
[4]
  activity at 10000 uM: 56.1%

## O=C(O)C(=O)O [OXALIC ACID]
[5]
  activity at 10000 uM: 83.9%

## CC(=O)O [ACETIC ACID]
[6]
  activity at 10000 uM: 86.1%

## C[C@@H](O)C(=O)O [D-LACTIC ACID]
[7]
  activity at 10000 uM: 85.6%

## C[C@]12CC[C@@H]3c4ccc(OS(=O)(=O)O)cc4CC[C@H]3[C@@H]1CCC2=O [ESTRONE SULFURIC ACID]
[8]
  Activity: substrate [+]

## O=C(O)c1cccnc1 [NIACIN]
[9]
  activity at 10000 uM: 59.7%
